According to ChEMBL document CHEMBL1151746, “Antitumor agents 6. Synthesis, structure-activity relationships, and biological evaluation of spiro[imidazolidine-4,3'-thieno[2,3-g]quinoline]-tetraones and spiro[thieno[2,3-g]quinoline-3,5'-[1,2,4]triazinane]-tetraones with potent antiproliferative activity” (J Med Chem, 2008):
Activity calls are given as the source filed them. No cut-off for these calls is given here.

Columns and labels:
CCRF-SB = test: Antiproliferative activity against human CCRF-SB cells after 96 hrs by MTT assay; format: functional, cell-based
Outline: (§1)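 Exponentially growing cells in RPMI 1640 with 10% FCS were resuspended at 1 × 10⁵ cells/mL in RPMI containing serial dilutions of compound (DMSO solution at 200 µM, diluted in medium). After 96 h at 37 °C, viability was read by MTT. Growth was taken as % of untreated controls, which grew at least three rounds. IC50 came from linear regression, as the mean of three independent determinations.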

MCF7 = test: Antiproliferative activity against human MCF7 cells after 96 hrs by MTT assay; format: functional, cell-based; conditions: MCF7, 96 h
Outline: (§2)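 Solid-tumor cells in their specific media with 10% FCS were seeded at 5 × 10⁴ cells/mL and left to adhere 16 h. Serially diluted compound was then added (DMSO solution at 200 µM, diluted in medium). MTT viability was read 4 days later. IC50 came from linear regression against untreated controls, which grew at least three rounds, as the mean of three independent determinations.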

XF498 = test: Antiproliferative activity against human XF498 cells after 96 hrs by MTT assay; format: functional, cell-based; conditions: XF498, 96 h; outline: as §2
CCRF-CEM = test: Antiproliferative activity against human CCRF-CEM cells after 96 hrs by MTT assay; format: functional, cell-based; outline: as §1
HT-29 = test: Antiproliferative activity against human HT-29 cells after 96 hrs by MTT assay; format: functional, cell-based; conditions: Homo sapiens, HT-29, 96 h; outline: as §2
HeLa = test: Antiproliferative activity against human HeLa cells after 96 hrs by MTT assay; format: functional, cell-based; outline: as §2
MRC5 = test: Antiproliferative activity against human MRC5 cells after 96 hrs by MTT assay; format: cell-based; conditions: MRC5, 96 h; outline: as §1
MT4 = test: Antiproliferative activity against human MT4 cells after 96 hrs by MTT assay; format: functional, cell-based; conditions: Homo sapiens, MT4, 96 h; outline: as §1
SF-268 = test: Antiproliferative activity against human SF-268 cells after 96 hrs by MTT assay; format: functional, cell-based; conditions: SF-268, 96 h; outline: as §2
[1] = target: DNA topoisomerase 2-alpha (Homo sapiens) (UniProt P11388); test: Inhibition of DNA topoisomerase 2-mediated negatively supercoiled pBR322 relaxation
Chain of DNA topoisomerase 2-alpha (Homo sapiens) (P11388 whole entry): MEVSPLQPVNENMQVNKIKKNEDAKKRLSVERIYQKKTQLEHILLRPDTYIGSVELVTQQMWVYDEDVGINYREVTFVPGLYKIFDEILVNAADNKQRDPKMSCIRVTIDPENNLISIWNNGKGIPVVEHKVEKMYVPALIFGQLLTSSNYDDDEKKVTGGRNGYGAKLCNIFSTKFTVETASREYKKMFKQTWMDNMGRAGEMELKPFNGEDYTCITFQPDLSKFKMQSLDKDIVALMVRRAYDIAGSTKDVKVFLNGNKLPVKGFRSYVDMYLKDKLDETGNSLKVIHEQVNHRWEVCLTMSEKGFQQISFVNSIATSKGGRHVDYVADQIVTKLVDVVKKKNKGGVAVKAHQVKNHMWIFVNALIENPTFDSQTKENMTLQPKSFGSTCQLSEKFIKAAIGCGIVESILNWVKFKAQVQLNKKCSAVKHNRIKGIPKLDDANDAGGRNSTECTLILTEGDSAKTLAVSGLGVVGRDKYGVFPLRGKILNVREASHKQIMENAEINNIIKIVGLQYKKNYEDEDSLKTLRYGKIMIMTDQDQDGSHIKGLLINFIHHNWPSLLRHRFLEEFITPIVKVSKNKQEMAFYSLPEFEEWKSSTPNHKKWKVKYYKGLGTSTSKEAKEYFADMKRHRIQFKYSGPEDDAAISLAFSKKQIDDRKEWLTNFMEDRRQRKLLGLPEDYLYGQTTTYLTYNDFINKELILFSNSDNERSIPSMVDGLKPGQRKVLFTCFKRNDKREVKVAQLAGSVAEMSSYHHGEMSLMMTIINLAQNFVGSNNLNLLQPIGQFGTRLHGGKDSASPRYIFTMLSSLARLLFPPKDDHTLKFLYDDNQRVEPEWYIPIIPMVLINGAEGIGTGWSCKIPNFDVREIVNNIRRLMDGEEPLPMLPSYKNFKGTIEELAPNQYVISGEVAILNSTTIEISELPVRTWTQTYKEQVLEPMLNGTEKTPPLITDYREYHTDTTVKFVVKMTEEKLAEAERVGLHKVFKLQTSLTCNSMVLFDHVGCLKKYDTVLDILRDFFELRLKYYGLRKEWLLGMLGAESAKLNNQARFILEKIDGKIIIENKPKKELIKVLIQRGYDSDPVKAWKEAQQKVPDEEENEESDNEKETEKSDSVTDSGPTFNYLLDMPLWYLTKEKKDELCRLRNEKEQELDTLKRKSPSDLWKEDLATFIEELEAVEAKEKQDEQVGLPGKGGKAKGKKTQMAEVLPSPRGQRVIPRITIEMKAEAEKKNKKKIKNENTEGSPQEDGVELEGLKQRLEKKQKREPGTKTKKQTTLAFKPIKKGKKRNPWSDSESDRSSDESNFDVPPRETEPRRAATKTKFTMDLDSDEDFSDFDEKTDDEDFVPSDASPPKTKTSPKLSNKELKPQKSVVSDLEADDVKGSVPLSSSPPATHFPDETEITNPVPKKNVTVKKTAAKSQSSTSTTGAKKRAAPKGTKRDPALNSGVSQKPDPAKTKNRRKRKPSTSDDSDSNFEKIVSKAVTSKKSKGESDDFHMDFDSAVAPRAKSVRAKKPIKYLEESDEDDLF

[2] = target: T1, DNA topoisomerase 1 (Homo sapiens) (UniProt P11387); test: Inhibition of DNA topoisomerase 1-mediated supercoiled pBR322 DNA relaxation at 5 to 10 uM by agarose gel electrophoresis
T1 sequence (whole entry): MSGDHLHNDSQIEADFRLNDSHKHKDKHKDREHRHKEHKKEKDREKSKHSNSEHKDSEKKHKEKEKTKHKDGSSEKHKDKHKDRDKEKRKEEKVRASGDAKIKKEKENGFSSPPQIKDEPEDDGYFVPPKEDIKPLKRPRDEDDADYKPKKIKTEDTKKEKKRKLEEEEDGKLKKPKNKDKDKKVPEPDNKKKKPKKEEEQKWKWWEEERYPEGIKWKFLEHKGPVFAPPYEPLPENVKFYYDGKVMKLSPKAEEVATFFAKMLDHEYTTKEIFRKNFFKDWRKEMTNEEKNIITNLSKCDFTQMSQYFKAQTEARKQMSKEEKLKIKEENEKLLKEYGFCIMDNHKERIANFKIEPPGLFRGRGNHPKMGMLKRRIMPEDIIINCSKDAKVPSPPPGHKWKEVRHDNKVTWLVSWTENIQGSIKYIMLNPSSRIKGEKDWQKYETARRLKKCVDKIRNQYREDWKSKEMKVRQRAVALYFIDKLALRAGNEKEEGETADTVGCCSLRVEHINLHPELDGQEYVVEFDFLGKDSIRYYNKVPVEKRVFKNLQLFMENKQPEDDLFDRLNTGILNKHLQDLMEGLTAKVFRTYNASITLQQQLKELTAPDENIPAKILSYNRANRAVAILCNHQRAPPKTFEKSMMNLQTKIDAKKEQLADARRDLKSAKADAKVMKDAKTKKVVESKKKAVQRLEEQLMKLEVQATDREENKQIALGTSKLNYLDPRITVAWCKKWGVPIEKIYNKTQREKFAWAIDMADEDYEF

ACHN = test: Antiproliferative activity against human ACHN cells after 96 hrs by MTT assay; format: functional, cell-based; outline: as §2
[3] = target: T1, DNA topoisomerase 1 (Homo sapiens); test: Inhibition of DNA topoisomerase 1-mediated supercoiled pBR322 DNA relaxation at 25 uM by agarose gel electrophoresis
[4] = target: T1, DNA topoisomerase 1 (Homo sapiens); test: Inhibition of DNA topoisomerase 1-mediated supercoiled pBR322 DNA relaxation at 5 uM by agarose gel electrophoresis
[5] = target: T2, DNA ligase (Enterobacteria phage T4) (UniProt P00970); test: Inhibition of T4 DNA ligase by DNA unwinding assay; conditions: Tequatrovirus T4
T2 sequence (whole entry): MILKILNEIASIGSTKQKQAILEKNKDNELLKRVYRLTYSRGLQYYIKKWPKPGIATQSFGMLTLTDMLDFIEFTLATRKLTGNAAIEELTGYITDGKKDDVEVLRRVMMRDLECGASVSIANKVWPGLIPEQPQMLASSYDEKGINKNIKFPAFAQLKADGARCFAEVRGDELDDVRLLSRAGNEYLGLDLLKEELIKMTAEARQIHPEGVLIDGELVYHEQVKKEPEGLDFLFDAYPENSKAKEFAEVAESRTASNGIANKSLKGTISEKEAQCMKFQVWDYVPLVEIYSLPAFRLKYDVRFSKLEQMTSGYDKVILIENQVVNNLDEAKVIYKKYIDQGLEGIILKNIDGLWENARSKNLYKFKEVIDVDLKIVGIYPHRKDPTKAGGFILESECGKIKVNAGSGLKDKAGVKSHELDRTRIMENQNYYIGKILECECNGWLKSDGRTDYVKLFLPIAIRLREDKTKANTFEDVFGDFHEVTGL
Outline: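 EcoRI-linearized pBR322 (0.1 µg) in 30 mM Tris-HCl pH 7.8, 10 mM MgCl2, 10 mM DTT and 0.5 mM ATP was equilibrated with compound 30 min at 20 °C. Excess T4 DNA ligase was then added for 30 min at 20 °C, and reactions were stopped at 55 °C. After phenol extraction, products were resolved on 1% agarose gels.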

| IC50 (CCRF-SB) | IC50 (MCF7) | IC50 (CCRF-CEM) | IC50 (HT-29) | IC50 (HeLa) | Activity [1] | Activity [2] | IC50 (ACHN) | Activity [3] | Activity [4] | Activity [5] | SMILES | IC50 (XF498) | IC50 (MRC5) | IC50 (MT4) | IC50 (SF-268) |
| --- | --- | --- | --- | --- | --- | --- | --- | --- | --- | --- | --- | --- | --- | --- | --- |
| 2 nM | 2 nM | 1 nM | 1 nM | 5 nM | Dose-dependent effect | inactive | 1 nM | – | – | – | CCCc1ccc(N2C(=O)NC3(CSC4=C3C(=O)c3ncccc3C4=O)C2=O)cc1 (racemic) | 450 nM | 850 nM | 1 nM | 300 nM |
| – | – | 20 nM | 2 nM | – | – | – | – | Active | Active | Active | COc1cccc2c1C(=O)c1c(O)c3c(c(O)c1C2=O)C[C@@](O)(C(=O)CO)C[C@@H]3O[C@H]1C[C@H](N)[C@H](O)[C@H](C)O1 [DOXORUBICIN] | 160 nM | 300 nM | 3 nM | 200 nM |
